Sampled rows, rich in hits. Any-hit rate of the full collection: about 2.9%.
TAG inh: inhibitors of triacylglycerol accumulation; H9c2 cells, Nile Red lipid (TAG) fluorescence; cells loaded with 200 µM oleic acid; inhibition, % at 12.5 µM; 230,000 tested, 0.66% active; AID 651582;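 active means pattern-corrected inhibition of lipid staining of at least 50% with the nuclear-stain viability signal not falling by more than 50%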;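 further: 0% = DMSO wells and 100% = triacsin C control wells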
PG9 Ab binder: PG9 antibody binding by small molecule. TR-FRET gp120-PG9 antibody binding. inhibition, % at 6.7 µM. 360,000 tested, 0.43% active. AID 624416; in the data active means inhibition above about 8.5%
hiPSC survival: increases survival of single human iPS cells | 360,000 tested, 0.044% active | AID 602274 | hiPSC single-cell survival, ATPlite luminescence; 100% = ROCK inhibitor wells, 0% = DMSO | survival enhancement, % at 20 µM; in the data active means survival enhancement above about 18%;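 further: cells exposed to compounds for 16 hours before the ATP read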
NR1D1 modulator: modulators of human Rev-erb alpha DNA binding; 370,000 tested, 0.79% active; P20393; activity, % at 10 µM; Rev-erbα–FITC-DNA binding, fluorescence polarization, 90 min;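 active means activity above about 14%, limit read from the data; passing the limit was not always enough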;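 further: 0% = DMSO wells with 35 nM protein and 100% = DMSO wells with 750 nM protein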
Target sequence (P20393 whole entry, looked up): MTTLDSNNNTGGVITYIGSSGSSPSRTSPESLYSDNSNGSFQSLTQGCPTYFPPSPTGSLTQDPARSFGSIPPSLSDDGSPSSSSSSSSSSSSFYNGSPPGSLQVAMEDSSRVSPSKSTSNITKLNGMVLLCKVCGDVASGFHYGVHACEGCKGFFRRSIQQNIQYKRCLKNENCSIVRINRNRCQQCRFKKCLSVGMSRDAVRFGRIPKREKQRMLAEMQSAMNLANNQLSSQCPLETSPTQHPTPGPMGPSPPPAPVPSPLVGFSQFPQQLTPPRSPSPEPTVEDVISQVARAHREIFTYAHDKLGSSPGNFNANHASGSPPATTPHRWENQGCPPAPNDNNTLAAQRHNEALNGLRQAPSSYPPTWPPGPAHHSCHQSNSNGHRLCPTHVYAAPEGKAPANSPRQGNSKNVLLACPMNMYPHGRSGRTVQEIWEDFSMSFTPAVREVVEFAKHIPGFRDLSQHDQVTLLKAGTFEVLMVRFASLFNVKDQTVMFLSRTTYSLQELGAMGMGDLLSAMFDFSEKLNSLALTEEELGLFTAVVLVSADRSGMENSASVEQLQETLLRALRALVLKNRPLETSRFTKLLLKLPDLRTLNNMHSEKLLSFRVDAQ
beta cell repl: induces beta-cell replication in MIN6 cells | MIN6 cells proliferation, ATPlite luminescence, 48 h; cells starved in 0.2% serum; 100% = growth in 10% serum | 330,000 tested, 0.29% active | proliferation, % at 10 µM | AID 2380;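 active means compounds whose signal lies at least 3.5 SD above the mean of all wells on their plate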;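 further: 0% = DMSO-treated cells in low-serum medium and 100% = 10% serum control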
T cruzi repl: blocks replication of Trypanosoma cruzi; 300,000 tested, 1.4% active; AID 1885; T. cruzi beta-gal in NIH3T3, luminescence, 90 h; inhibition, % (test concentration not listed);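 active means mean inhibition across valid replicates above about 55%, limit read from the data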;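 further: signal also drops with host cell toxicity which is not excluded here; 0% = plate median of DMSO wells and 100% = zero luminescence signal; higher percent means less beta-gal luminescence so fewer parasites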
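System: Mouse NIH/3T3 fibroblasts infected with β-gal-expressing T. cruzi Tulahuen C4 | Quantity: NIH/3T3 cells, 5,000 per well | Reagent: 5000 reporter trypomastigotes per well | Dosing: Compound pinned at 50 nL/well, DMSO | Schedule: 3 h host attachment, then at least 90 h co-culture | Detection: GalScreen luminescence, 60 min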
Rev-erbA confirm: confirmation of modulators of human Rev-erb alpha DNA binding; shares compounds with NR1D1 modulator; Rev-erb alpha FITC-DNA binding, fluorescence polarization, 90 min; activation, % at 25 µM; 3,000 tested, 61% active; AID 1259319;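 active means activation at or above a set limit, or at least 3 SD above the negative control mean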;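 further: 0% = 35 nM protein with DMSO and 100% = 750 nM protein high control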
RORg DNA counter: counter-screen for Rev-erb alpha modulators: RORgamma DNA binding; shares compounds with NR1D1 modulator; purified RORgamma protein-FITC-DNA binding, fluorescence polarization; IC50, µM; 910 tested, 8% active; AID 1259320;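 active means Compounds whose fitted half-maximal concentration for disrupting protein-DNA binding is below 10 micromolar; the record names Rev-erb in its text, so the target is in doubt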
* = called active by the depositor; i = inactive; · = no result given.

SMILES	TAG inh	PG9 Ab binder	hiPSC survival	NR1D1 modulator	beta cell repl	T cruzi repl	Rev-erbA confirm	others
COc1cc(C(=O)NCc2nnc(SCC(=O)Nc3cc(C)cc(C)c3)o2)cc(OC)c1OC	5	-1	-3	-2	3	-10	·
Cc1cccc(Cl)c1NC(=O)N(C)c1ccccc1	·	3	·	16*	·	·	1
CCOC(=O)c1nnn2c1nc(Nc1cccc(C(F)(F)F)c1)c1ccccc12	38	-2	-1	49*	-1	6	38*	RORg DNA counter=>40
COc1ccc(-c2cc(C(=O)c3c(N)n(C)c(=O)n(C)c3=O)c3ccccc3n2)cc1	4	-3	-1	5	-6	-7	·
O=C(COC(=O)Cn1cnc2ccccc2c1=O)Nc1ccc(Cl)cc1	3	0	1	-5	0	-24	·
Cc1cccn2c(=O)c3cc(C(=O)N4COCC4(C)C)n(Cc4ccccc4)c3nc12	-5	0	0	31*	-3	20	13
CCC(C(=O)Nc1nnc(-c2ccco2)s1)c1ccccc1 (stereo unspecified)	1	1	2	15*	-2	·	5
O=C(Nc1ccc2c(c1)OCO2)C1COc2ccccc2O1 (stereo unspecified)	-6	1	4	2	-1	0	·
COc1ccccc1N1C(=O)S/C(=C\c2cccs2)C1=O	-12	0	1	4	-4	-10	·
Cc1ccc(-n2c(SCC(=O)Nc3nccs3)nc3c(c2=O)SCC3)cc1	0	1	0	-13	-3	-15	·
CCOC(=O)c1cc2c(nc1NC(=S)NCc1ccccc1)CCCC2	-11	0	1	38*	-2	10	23*
COC(=O)c1ccsc1NC(=O)c1ccc(Cl)s1	5	-2	-1	20*	0	0	-2
COc1ccc(Cn2ccc3ccc(-c4ccc5ccn(C(=O)c6cccc(OC)c6)c5c4)cc32)cc1	·	·	·	38*	·	·	71*	RORg DNA counter=>40
Cc1cc(C)nc(NC(=S)Nc2ccc(Br)cc2Cl)c1	27	-2	-2	2	3	-6	·
COC(=O)c1ccccc1NC(=O)COC(=O)c1ccccc1N=Nc1ccc(N(C)C)cc1	·	-3	-3	26*	0	3	29*
C[C@H](CO)N1C[C@H](C)[C@@H](CN(C)S(=O)(=O)c2cccs2)Oc2c(NC(=O)Nc3ccccc3)cccc2C1=O	-18	-1	2	0	-3	·	·
CCOc1ccc(NC(=O)c2sc3nc(N4CCOCC4)c4c(c3c2N)CC(C)(C)OC4)cc1	·	0	0	33*	-3	1	14
Cc1nn(Cc2ccccc2)c(Cl)c1C(=O)NCCc1ccc(Cl)cc1	·	0	2	5	0	18	·
CC1CCCCC12NC(=O)N(CC(=O)NCc1ccccc1)C2=O (stereo unspecified)	-1	0	-2	7	-3	·	·
COc1ccc(NC(=O)CSc2nc3ccccc3cc2Cc2ccccc2)cc1	·	4	2	27*	-4	46	22*
Cc1cccc(CSc2nc3c(cc2C#N)CCC3)c1	-14	0	-1	47*	-1	12	30*
Cn1c(=O)oc2cc(S(=O)(=O)NCCc3ccccc3)ccc21	·	1	8	-4	-2	-11	·
CCOc1ccc(-c2n[nH]c(=S)o2)cc1	-7	0	-1	-2	-3	-3	·
CCNc1ccc(C(=O)O)cc1N	·	-2	0	-2	0	-22	·
COc1ccccc1N1CCN(C(CNS(=O)(=O)c2ccccc2)c2cccnc2)CC1 (stereo unspecified)	·	·	-1	·	-2	28	·
SMILES	TAG inh	PG9 Ab binder	hiPSC survival	NR1D1 modulator	beta cell repl	T cruzi repl	Rev-erbA confirm	others
O=C(COC(=O)c1cncc(Br)c1)NCc1ccc(F)cc1	-14	2	1	1	-3	-11	·
C=CCN(C(=O)Cn1c(C(=O)OC)cc2oc(C)cc21)c1ccccc1	·	-3	7	-5	-3	2	·
Cc1cccc(OCC(=O)NC(=S)Nc2ccccc2N2CCOCC2)c1C	-19	-1	0	40*	-3	-14	4
COc1ccc2cc(C#N)c(SCC(=O)N3CC(=O)Nc4ccccc43)nc2c1	12	·	-1	·	-2	0	·
COc1cccc(NC(=O)COC(=O)CC(NC(N)=O)c2ccc(Cl)cc2)c1 (stereo unspecified)	-23	-1	0	-7	-2	-6	·
COc1ccccc1CNC(=O)CSc1nc(N)c(C#N)c(-c2cccs2)c1C#N	12	1	1	35*	-2	44	25*
COc1ccc2c(c1)-c1c(ssc1=S)C(C)(C)N2C(=O)CSC1=NCCS1	-10	0	-4	21*	-5	32	30*
COC(=O)c1ccc(CNC(=O)CNC(=O)c2sc3ccccc3c2Cl)cc1	-3	-2	0	2	4	5	·
CC(C)c1nc2sc3c(=O)[nH]cnc3c2c2c1CCCC2	5	0	1	25*	-4	0	0
CCCCNC(=O)c1cc2nc3c(c(C(F)(F)F)n2n1)CCc1ccccc1-3	18	0	-2	30*	0	4	7
COc1ccc(OC)c(-c2nc(C(=O)NC3CCN(Cc4ccccc4)CC3)cc3c2[nH]c2ccccc23)c1	·	-2	-3	5	-6	42	·
CCN1CCN(CC(=O)Nc2ccc(Cl)c(S(=O)(=O)N(C)C)c2)CC1	-6	-2	0	0	-1	2	·
CCN(c1ccccc1C)S(=O)(=O)c1cc2c3c(c1)CCC(=O)N3CCC2	·	-2	0	28*	6	7	41*	RORg DNA counter=>40
CCc1cc(=O)oc2c(C)c(OCC(=O)NCc3ccccn3)ccc12	·	0	1	30*	7	-7	23*
O=C(O)c1ccc(-n2c(-c3cc(-c4ccco4)[nH]n3)n[nH]c2=S)cc1	-30	-2	0	-2	1	-8	·
CC1(c2ccc(OC(F)F)cc2)NC(=O)N(CC(=O)Nc2ccccc2)C1=O (stereo unspecified)	·	1	-1	4	0	-1	·
COc1ccc(N2CCN(c3oc(-c4ccc(OC)c(OC)c4)nc3C#N)CC2)cc1	-8	0	-1	58*	0	-6	-1
COCc1ccc(CN2CCCC(CCC(=O)NCc3ccc(C)o3)C2)o1 (stereo unspecified)	12	-2	0	-9	2	36	·
Cc1cc(Br)cn2c(Cc3ccccc3)c(-c3ccc(Cl)cc3)nc12	·	1	0	25*	·	·	12*
